The results in this text go back to ChEMBL document CHEMBL4346663, “N-Cinnamoylanthranilates as human TRPA1 modulators: Structure-activity relationships and channel binding sites” (Eur J Med Chem, 2019).

Data set [1] deals with T1, Transient receptor potential cation channel subfamily A member 1 (Homo sapiens, UniProt O75762). Kind of data set: Antagonist activity at human TRPA1 expressed in HEK293 cells assessed as increase in calcium influx at 100 uM incubated for 10 mins prior to CA addition by Fluo-4-AM dye based fluorescence assay relative to CA. It is filed as cell-based. Also noted: scale not given: the % may be the effect or the level left. The method in brief: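 hTRPA1-HEK293 cells loaded with Fluo-4AM (2 µM). Compound pre-incubated 10 min, then cinnamaldehyde standard agonist added. FlexStation read, ex 485/em 538 nm. ΔRFU normalized to the CA response set at 100 % after DMSO vehicle subtraction. N = 3. logIC50 taken from dose-response fits.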

The target in data set [2] is T1, Transient receptor potential cation channel subfamily A member 1. In words: Reversible desensitizing activity at human TRPA1 expressed in HEK293 cells assessed as CA-induced increase in Ca2+ influx upto 10 uM pretreated with compound followed by drug wash-out and CA challenge by Fluo-4-AM dye based fluorescence assay. It is filed as cell-based. In a few lines: (§1)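 hTRPA1-HEK293 cells loaded with Fluo-4AM were pre-incubated with compound, then washed and resuspended in fresh assay buffer. The response to cinnamaldehyde (30 µM) was then measured by FlexStation calcium fluorescence.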

Data set [3] has the same target. In words: Antagonist activity at human TRPA1 expressed in HEK293 cells assessed as inhibition of CA-induced increase in calcium influx incubated for 10 mins prior to CA addition by Fluo-4-AM dye based fluorescence assayy. It is filed as cell-based.
In data set [4] the target is T2, Transient receptor potential cation channel subfamily M member 8 (Homo sapiens, UniProt Q7Z2W7). In words: Agonist activity at human TRPM8 expressed in HEK293 cells assessed as increase in calcium influx at 30 uM by Fluo-4-AM dye based fluorescence assay relative to calcimycin. It counts as cell-based. In a few lines: (§2)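 Stably transfected hTRPA1- or hTRPM8-HEK293 cells on poly-D-lysine plates for 48 h, loaded with Fluo-4AM (2 µM, 45 min, dark, room temperature), in isotonic HEPES buffer pH 7.4. FlexStation 240 s run: 20 s baseline, compound added, calcimycin added at 180 s. ΔRFU expressed as % calcimycin, DMSO-subtracted. Screening N = 3. Dose-response curves fitted for logEC50 (N = 3 in duplicate or triplicate).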
Target sequence in this assay (Q7Z2W7 whole entry, looked up): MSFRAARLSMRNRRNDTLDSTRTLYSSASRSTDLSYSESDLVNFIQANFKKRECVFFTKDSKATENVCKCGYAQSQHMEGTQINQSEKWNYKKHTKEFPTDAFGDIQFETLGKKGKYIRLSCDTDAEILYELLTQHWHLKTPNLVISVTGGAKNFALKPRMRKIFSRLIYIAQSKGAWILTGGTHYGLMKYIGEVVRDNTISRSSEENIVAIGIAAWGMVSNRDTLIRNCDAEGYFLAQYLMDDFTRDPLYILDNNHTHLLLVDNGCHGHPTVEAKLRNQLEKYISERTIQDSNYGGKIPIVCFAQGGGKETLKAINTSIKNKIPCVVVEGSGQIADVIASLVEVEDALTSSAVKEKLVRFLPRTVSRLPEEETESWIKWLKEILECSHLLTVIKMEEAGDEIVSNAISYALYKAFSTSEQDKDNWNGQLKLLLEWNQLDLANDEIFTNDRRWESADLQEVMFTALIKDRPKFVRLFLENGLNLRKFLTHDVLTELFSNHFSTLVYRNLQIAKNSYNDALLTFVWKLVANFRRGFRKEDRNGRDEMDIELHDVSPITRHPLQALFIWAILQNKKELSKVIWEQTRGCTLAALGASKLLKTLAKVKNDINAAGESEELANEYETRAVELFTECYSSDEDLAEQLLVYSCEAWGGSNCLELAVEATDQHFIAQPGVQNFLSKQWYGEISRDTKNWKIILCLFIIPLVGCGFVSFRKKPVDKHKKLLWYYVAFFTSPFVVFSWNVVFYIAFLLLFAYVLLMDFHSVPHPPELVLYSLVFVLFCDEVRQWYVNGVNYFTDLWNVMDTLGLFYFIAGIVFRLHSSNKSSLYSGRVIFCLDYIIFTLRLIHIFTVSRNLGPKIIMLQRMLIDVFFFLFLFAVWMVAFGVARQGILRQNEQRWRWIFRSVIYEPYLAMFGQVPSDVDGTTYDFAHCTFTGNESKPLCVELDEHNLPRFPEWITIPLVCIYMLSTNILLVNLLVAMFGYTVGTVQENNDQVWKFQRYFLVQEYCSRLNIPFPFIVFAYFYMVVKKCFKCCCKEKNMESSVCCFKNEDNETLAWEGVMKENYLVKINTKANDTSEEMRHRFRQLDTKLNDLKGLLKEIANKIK

Data set [5] has as its target T1, Transient receptor potential cation channel subfamily A member 1. Kind of data set: Agonist activity at human TRPA1 expressed in HEK293 cells assessed as increase in calcium influx by Fluo-4-AM dye based fluorescence assay. It is filed as cell-based. The method in brief:
as §2

Data set [6] can be described thus: Dissociation constant, pKa of the compound at pH 7.4. It counts as physicochemical.
For data set [7], the target named is T2, Transient receptor potential cation channel subfamily M member 8. Kind of data set: Antagonist activity at human TRPM8 expressed in HEK293 cells assessed as increase in calcium influx at 100 uM incubated for 10 mins prior to WS5 challenge by Fluo-4-AM dye based fluorescence assay relative to WS5. It counts as cell-based. Also noted: scale not given: the % may be the effect or the level left. In a few lines:
(§3)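 hTRPM8-HEK293 cells loaded with Fluo-4AM (2 µM, 45 min). Test compound pre-incubated 10 min before WS5 standard agonist. FlexStation fluorescence at 485/538 nm. ΔRFU given as % of WS5 response after DMSO vehicle subtraction. N = 3. IC50 from dose-response curves.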
Target sequence in this assay (Q7Z2W7 whole entry, looked up): as above

Data set [8] concerns the target T1, Transient receptor potential cation channel subfamily A member 1. In words: Agonist activity at human TRPA1 expressed in HEK293 cells assessed as increase in calcium influx at 30 uM by Fluo-4-AM dye based fluorescence assay relative to calcimycin. It is filed as cell-based. The method in brief: as §2
In data set [9] the target is T2, Transient receptor potential cation channel subfamily M member 8. Kind of data set: Antagonist activity at human TRPM8 expressed in HEK293 cells assessed as inhibition in WS5-induced increase in calcium influx incubated for 10 mins prior to WS5 challenge by Fluo-4-AM dye based fluorescence assay. It is filed as cell-based. In a few lines:
as §3
Target sequence in this assay (Q7Z2W7 whole entry): as the sequence (Q7Z2W7 whole entry, looked up) above

Data set [10] deals with T1, Transient receptor potential cation channel subfamily A member 1. In words: Irreversible desensitizing activity at human TRPA1 expressed in HEK293 cells assessed as CA-induced increase in Ca2+ influx at >30 uM pretreated with compound followed by drug wash-out and CA challenge by Fluo-4-AM dye based fluorescence assay. It counts as cell-based. The method in brief:
as §1

The target is the same in data set [11]. In words: Modulating activity at human TRPA1 expressed in HEK293 cells assessed as desensitization of CA-induced increase in Ca2+ influx at 10 uM measured within 10 mins by Fluo-4-AM dye based fluorescence assay. It is filed as cell-based. The method in brief:
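hTRPA1-HEK293 cells with Fluo-4AM. Real-time fluorescence recorded for 10 min after compound addition (10 µM), followed by challenge with cinnamaldehyde (30 µM) to assess desensitization of the agonist response.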

In data set [12] the target is T2, Transient receptor potential cation channel subfamily M member 8. Kind of data set: Agonist activity at human TRPM8 expressed in HEK293 cells assessed as increase in calcium influx at 100 uM by Fluo-4-AM dye based fluorescence assay relative to calcimycin. It counts as cell-based. In a few lines: as §2
Target sequence in this assay (Q7Z2W7 whole entry, looked up): as above
Data set [13] deals with T1, Transient receptor potential cation channel subfamily A member 1. Kind of data set: Reversible desensitizing activity at human TRPA1 expressed in HEK293 cells assessed as CA-induced increase in Ca2+ influx up to 30 uM pretreated with compound followed by drug wash-out and CA challenge by Fluo-4-AM dye based fluorescence assay. It is filed as cell-based. The method in brief: as §1

Data set [14] concerns Transient receptor potential cation channel subfamily A member 1 (Homo sapiens), O75762 [F909A]. Kind of data set: Antagonist activity at human TRPA1 Phe909Ala mutant expressed in HEK293 cells assessed as Ca2+ influx at 100 uM by fluorescence assay. It counts as cell-based. The method in brief: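 hTRPA1 F909A or F944A mutant HEK293 stable clones, loaded with Fluo-4AM (2 µM, 45 min, room temperature). Compound pre-incubated 10 min before the standard agonist was added. FlexStation fluorescence (485/538 nm). ΔRFU normalized to the standard agonist response set at 100 %, after DMSO vehicle subtraction.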

The subject of data set [15] is Transient receptor potential cation channel subfamily A member 1 (Homo sapiens), O75762 [F944A]. In words: Agonist activity at human TRPA1 Phe944Ala mutant expressed in HEK293 cells assessed as Ca2+ influx at 30 uM by fluorescence assay. It counts as cell-based. The method in brief:
(§4)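 HEK293 cells stably expressing hTRPA1 point mutants (C621A, F909A or F944A), single-cell cloned under G418 selection. Cells plated on poly-D-lysine for 48 h, loaded with Fluo-4AM 2 µM for 45 min at room temperature. FlexStation read (ex 485/em 538 nm): 20 s baseline, compound added, calcimycin added at 180 s. Response expressed as % calcimycin from ΔRFU, vehicle-subtracted, and compared with wild-type hTRPA1 cells.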

Data set [16] has as its system Transient receptor potential cation channel subfamily A member 1 (Homo sapiens), O75762 [F909A]. In words: Agonist activity at human TRPA1 Phe909Ala mutant expressed in HEK293 cells assessed as Ca2+ influx at 10 uM by fluorescence assay. It counts as cell-based. In a few lines: as §4
Data set [17] concerns Transient receptor potential cation channel subfamily A member 1 (Homo sapiens), O75762 [F944A]. In words: Agonist activity at human TRPA1 Phe944Ala mutant expressed in HEK293 cells assessed as Ca2+ influx at 10 uM by fluorescence assay. It counts as cell-based. In a few lines: as §4
Data set [18] deals with Transient receptor potential cation channel subfamily A member 1 (Homo sapiens), O75762 [F909A]. In words: Agonist activity at human TRPA1 Phe909Ala mutant expressed in HEK293 cells assessed as Ca2+ influx at 30 uM by fluorescence assay. It counts as cell-based. In a few lines: as §4
Data set [19] concerns the target T1, Transient receptor potential cation channel subfamily A member 1. In words: Agonist activity at human TRPA1 in WI38 cells assessed as increase in calcium influx by Fluo-4-AM dye based fluorescence assay. It is filed as cell-based.
In data set [20] the target is T2, Transient receptor potential cation channel subfamily M member 8. In words: Antagonist activity at human TRPM8 expressed in HEK293 cells assessed as increase in calcium influx at 3 uM incubated for 10 mins prior to WS5 challenge by Fluo-4-AM dye based fluorescence assay relative to WS5. Further details: scale not given: the % may be the effect or the level left. It counts as cell-based. In a few lines:
as §3
Target sequence in this assay (Q7Z2W7 whole entry, looked up): as above

In data set [21] the target is T1, Transient receptor potential cation channel subfamily A member 1. In words: Antagonist activity at human TRPA1 expressed in HEK293 cells assessed as increase in calcium influx at 3 uM incubated for 10 mins prior to CA challenge by Fluo-4-AM dye based fluorescence assay […]. It is filed as cell-based.
Data set [22] addresses T2, Transient receptor potential cation channel subfamily M member 8. Kind of data set: Agonist activity at human TRPM8 expressed in HEK293 cells assessed as increase in calcium influx at 3 uM by Fluo-4-AM dye based fluorescence assay relative to calcimycin. It is filed as cell-based. In a few lines: as §2
Target sequence in this assay (Q7Z2W7 whole entry, looked up): as above
Data set [23] has as its target T1, Transient receptor potential cation channel subfamily A member 1. Kind of data set: Agonist activity at human TRPA1 expressed in HEK293 cells assessed as increase in calcium influx at 3 uM by Fluo-4-AM dye based fluorescence assay relative to calcimycin. It counts as cell-based. The method in brief:
as §2

In data set [24] the target is Transient receptor potential cation channel subfamily A member 1 (Mus musculus, UniProt Q8BLA8). In words: Agonist activity at mouse TRPA1 expressed in CHO cells assessed as increase in calcium influx by patch clamp electrophysiology method. It counts as cell-based.
Data set [25] deals with Transient receptor potential cation channel subfamily A member 1 (Homo sapiens), O75762 [F909A]. Kind of data set: Agonist activity at human TRPA1 Phe909Ala mutant expressed in HEK293 cells assessed as Ca2+ influx […] fluorescence assay. It counts as cell-based. The method in brief:
as §4

Structures are written as SMILES. Activity calls are given as the source filed them. The rule behind the calls is not given here.

Chain of Transient receptor potential cation channel subfamily A member 1 (Homo sapiens), O75762 [F944A] (O75762 whole entry F944A): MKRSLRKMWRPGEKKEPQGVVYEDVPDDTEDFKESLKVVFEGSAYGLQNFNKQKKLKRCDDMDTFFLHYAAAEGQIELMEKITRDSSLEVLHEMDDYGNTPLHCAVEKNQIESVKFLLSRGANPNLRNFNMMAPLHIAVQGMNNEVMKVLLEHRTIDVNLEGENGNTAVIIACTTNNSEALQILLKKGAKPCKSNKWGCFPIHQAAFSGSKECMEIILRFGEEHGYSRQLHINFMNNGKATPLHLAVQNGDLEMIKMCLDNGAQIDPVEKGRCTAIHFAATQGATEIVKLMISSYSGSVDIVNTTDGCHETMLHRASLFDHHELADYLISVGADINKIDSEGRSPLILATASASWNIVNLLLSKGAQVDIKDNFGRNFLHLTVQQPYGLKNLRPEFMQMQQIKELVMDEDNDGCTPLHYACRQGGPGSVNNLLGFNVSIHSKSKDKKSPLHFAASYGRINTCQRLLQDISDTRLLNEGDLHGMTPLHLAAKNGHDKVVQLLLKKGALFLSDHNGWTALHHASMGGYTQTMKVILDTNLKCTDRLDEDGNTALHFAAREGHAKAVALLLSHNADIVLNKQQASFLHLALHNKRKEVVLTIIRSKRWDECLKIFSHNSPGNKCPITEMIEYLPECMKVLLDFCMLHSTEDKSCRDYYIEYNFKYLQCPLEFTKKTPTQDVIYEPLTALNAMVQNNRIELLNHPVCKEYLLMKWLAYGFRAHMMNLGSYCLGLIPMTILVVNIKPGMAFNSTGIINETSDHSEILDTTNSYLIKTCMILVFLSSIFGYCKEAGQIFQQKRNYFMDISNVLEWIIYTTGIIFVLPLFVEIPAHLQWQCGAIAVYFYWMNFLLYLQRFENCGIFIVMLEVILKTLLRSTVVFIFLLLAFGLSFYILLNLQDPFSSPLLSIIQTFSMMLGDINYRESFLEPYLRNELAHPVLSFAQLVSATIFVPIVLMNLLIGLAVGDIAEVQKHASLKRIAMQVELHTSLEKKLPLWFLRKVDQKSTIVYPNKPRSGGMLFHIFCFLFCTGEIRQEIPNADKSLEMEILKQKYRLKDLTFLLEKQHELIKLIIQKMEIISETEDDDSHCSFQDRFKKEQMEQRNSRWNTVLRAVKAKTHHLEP
T1 sequence (O75762 whole entry): as the sequence (O75762 whole entry F944A) above, with A944F counted along it
Chain of Transient receptor potential cation channel subfamily A member 1 (Homo sapiens), O75762 [F909A] (O75762 whole entry F909A): as the sequence (O75762 whole entry F944A) above, with F909A, A944F counted along it
Chain of Transient receptor potential cation channel subfamily A member 1 (Mus musculus, UniProt Q8BLA8) (Q8BLA8 whole entry): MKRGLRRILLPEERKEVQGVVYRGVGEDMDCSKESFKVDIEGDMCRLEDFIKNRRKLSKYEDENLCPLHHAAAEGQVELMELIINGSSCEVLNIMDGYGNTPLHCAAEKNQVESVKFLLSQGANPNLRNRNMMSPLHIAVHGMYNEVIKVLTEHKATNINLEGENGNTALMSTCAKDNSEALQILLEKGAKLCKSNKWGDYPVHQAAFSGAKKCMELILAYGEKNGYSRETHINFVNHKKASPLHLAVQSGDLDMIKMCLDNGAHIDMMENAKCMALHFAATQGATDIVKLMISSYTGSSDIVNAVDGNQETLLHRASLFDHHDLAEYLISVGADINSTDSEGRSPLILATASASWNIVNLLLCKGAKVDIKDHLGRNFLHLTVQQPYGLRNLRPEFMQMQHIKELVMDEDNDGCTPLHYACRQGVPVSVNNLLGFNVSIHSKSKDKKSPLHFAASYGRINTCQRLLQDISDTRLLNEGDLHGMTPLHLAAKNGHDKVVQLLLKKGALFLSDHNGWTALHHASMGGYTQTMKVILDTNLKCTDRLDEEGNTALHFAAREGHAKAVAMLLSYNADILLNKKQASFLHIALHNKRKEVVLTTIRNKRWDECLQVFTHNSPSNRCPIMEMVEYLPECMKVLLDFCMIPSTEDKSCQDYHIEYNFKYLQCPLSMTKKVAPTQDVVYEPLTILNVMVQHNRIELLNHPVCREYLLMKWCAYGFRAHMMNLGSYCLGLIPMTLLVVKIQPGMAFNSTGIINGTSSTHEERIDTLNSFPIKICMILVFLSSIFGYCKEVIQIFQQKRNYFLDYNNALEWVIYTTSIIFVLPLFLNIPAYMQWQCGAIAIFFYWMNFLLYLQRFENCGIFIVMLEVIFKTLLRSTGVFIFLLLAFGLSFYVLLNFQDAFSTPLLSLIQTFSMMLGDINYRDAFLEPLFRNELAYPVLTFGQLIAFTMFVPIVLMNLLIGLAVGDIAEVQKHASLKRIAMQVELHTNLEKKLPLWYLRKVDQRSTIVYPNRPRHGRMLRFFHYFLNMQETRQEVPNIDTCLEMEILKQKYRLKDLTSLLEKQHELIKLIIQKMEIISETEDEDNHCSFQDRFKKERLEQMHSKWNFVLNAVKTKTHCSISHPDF

A word on the IC50: it is the concentration at which inhibition is half-maximal. For orientation: pKa means the negative logarithm of the acid dissociation constant. Regarding `O=C(/C=C/c1ccc(Br)cc1)Nc1ccccc1C(=O)O`, the Activity in data set [1] worked out at 6%; in data set [7], 35%; in data set [8], 60%. The result in [2], in [10] and in [11] was Active. Besides, the figures for the IC50 in data set [3] and in data set [9] were 9 µM and 59 µM, respectively. The result in [4] and in data set [12] was inactive. Besides, in data set [5] (read-out: EC50), the EC50 is 12 µM. The compound also showed a pKa in data set [6] of 3.4.
Regarding `O=C(/C=C/c1ccccc1Cl)Nc1ccccc1C(=O)O`, the Activity worked out at 5% in [1], 25% in [7] and 44% in data set [8]. In addition, the IC50 in data set [3] was found to be 11 µM; in data set [9], 21 µM. Further, the result in data set [13], in data set [10] and in [11] was Active. The outcome in data set [4] and in [12] was inactive. In addition, the EC50 in data set [5] (read-out: EC50) amounted to 42 µM. Also, the pKa in data set [6] amounted to 3.4.
As for `CC(C)c1ccc(NC(=O)Cn2cnc3c2c(=O)n(C)c(=O)n3C)cc1`, in data set [3], the IC50 is 18 µM. For the same compound, the result in data set [14] was Active.
As to `CCCCCc1ccc(/C=C/C(=O)Nc2ccccc2C(=O)O)cc1`, the outcome in data set [15], in data set [16] and in [18] was Active. For the same compound, the EC50 in data set [5] (read-out: EC50) stood at 28 µM. Further, the result in data set [17] was inactive.
In the case of `O=C(O)c1ccccc1Nc1cccc(C(F)(F)F)c1` [FLUFENAMIC ACID], the results for the EC50 in data set [19], in data set [5] (read-out: EC50) and in [5] (read-out: pEC50 (converted)) were 24 µM, 7 to 57 µM and 6.92 µM, respectively. In data set [16], the outcome was Active. In [17], the outcome was inactive.
Regarding `COC(=O)c1ccccc1NC(=O)/C=C/c1ccccc1`, the Activity in data set [20] worked out at 61%; in [23] it was 22%. Moreover, the pKa in data set [6] came out at 13.9. In addition, the result in data set [21] and in data set [22] was inactive.
As for `CN1CCC[C@H]1c1cccnc1` [NICOTINE], the EC50 in [24] was 10 µM; in data set [5] (read-out: EC50) it was 2 µM. Moreover, in data set [25], the outcome was Active.
Consider `O=C(O)Cc1ccccc1Nc1c(Cl)cccc1Cl` [DICLOFENAC], for which the figures for the EC50 in data set [19], in [5] (read-out: EC50) and in [5] (read-out: pEC50 (converted)) were 210 µM, 56 µM and 63.1 µM, respectively. For the same compound, the outcome in data set [18] was Active.
